Assay results published in PubChem BioAssay.
Records with an inconclusive call do not appear.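 How the source made its calls, unless noted: active means inhibition over a set limit, the all-compound mean plus 3 SD, in both replicate runs; inconclusive means over that limit in just one replicate run; inactive means at or under that limit in both runs.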

What was measured:
[1] = OD615 S. cerevisiae growth inhibition, permissive medium, pilot counter-assay, permissive growth control for S. cerevisiae lifespan shortening project (AID 705;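 active means growth inhibition above 25% in both replicates, a cutoff set 3 SD above the mean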); conditions: OD615, 24 h, at 10 µM, active compounds read high
Summary of the method: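 Timing: 24 h exposure, 30 °C / Material: Saccharomyces cerevisiae strain carrying genetically modified DeaD replicative-lifespan system / Signal: OD at 615 nm / Compound: 10 µM single dose, 0.25% DMSO / Medium: SC raffinose/galactose permissive medium / Evaluation: reduction in yeast growth (OD615)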

[2] = Restrictive medium S. cerevisiae growth inhibition, OD615, pilot screen of yeast lifespan reduction project, restrictive growth control (AID 706;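 active means growth inhibition above a set limit, 3 SD over mean compound inhibition, in both replicates, cut at about 43% in these data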;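 further: modified DeaD lifespan yeast strain shifted to restrictive glucose medium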); conditions: OD615, 48 h, at 10 µM, active compounds read high
Summary of the method: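 System: Engineered S. cerevisiae DeaD strain | Detection: OD615 | Buffer or medium: CSMM-D glucose medium | Doses: 10 µM compound, 0.25% DMSO | Timing: 4 h pre-growth plus 48 h compound exposure, 30 °C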

[3] = viability gain of MRP-1-high H69AR cells under doxorubicin, pilot screen, MRP-1 activator project, CellTiter-Glo, duplicate (AID 807;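 active means viability increase at or above a cutoff of the median across tested compounds plus 3 SD, cut at about 8.5% in these data, passing the limit was not always enough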;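 further: compound pretreatment 18-22 h then 72 h combined with doxorubicin; 0% = doxorubicin alone and 100% = vehicle without doxorubicin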); conditions: H69AR viability with doxorubicin, CellTiter-Glo luminescence; at 10 µM; active compounds read high
[4] = growth suppression of beta-catenin knockout HCT116, pilot screen, human colon tumor cells (AID 823;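 active means cell viability at or below a set limit in both duplicate runs, the limit being the all-compound median minus 4 SD, cut at about 23% in these data, passing the limit was not always enough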;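 further: 0% = wells killed by 20 µM Hyamine and 100% = untreated DMSO cell wells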); conditions: CellTiter-Glo, 60 h, at 10 µM, active compounds read low
[5] = growth suppression of PTEN-deleted HCT116, pilot screen, cell-based, HCT116 clonal line, CellTiter-Glo (AID 824;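 active means viability at or below 27.92% in each of two runs, the all-compound median minus 4 SD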;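 further: 0% = 20 µM Hyamine control and 100% = vehicle cell control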); conditions: 60 h, at 10 µM, active compounds read low
[6] = inhibitors of the yeast RAM network, pilot screen, dse1pr::URA3 reporter, 5-FOA selection (AID 869);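 further: 0% = DMSO wells with no growth and 100% = 10 µM 1-NA-PP1 with full growth; RAM network block rescues cells from 5-FOA so hits raise OD615 growth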; conditions: S. cerevisiae dse1pr::URA3 5-FOA growth, OD615, 2 d; at 10 µM; active compounds read high; strain carries analog-sensitive mutant Cbk1 kinase
[7] = RAM signaling pathway blockade in yeast – S. cerevisiae, Pdr1DBD-CYC8 efflux-inhibited sensitized strain, primary screen (AID 1298;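 active means RAM network inhibition above 8.4% in each of two replicates, 3 SD over the compound average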;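 further: 0% = DMSO untreated cells without growth and 100% = 10 µM 1-NA-PP1 full growth; higher means more yeast growth rescued from 5-FOA killing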); conditions: S. cerevisiae cbk1-as DSE1-URA3 strain, 5-FOA growth OD615, 2 d; at 50 µM; active compounds read high

O=C1CC(c2ccccc2)CN1S(=O)(=O)c1ccccc1 (stereo not drawn)
inactive: growth inhibition [1] -1.7% | growth inhibition [2] 3.08% | viability increase [3] 0% | viability [4] 108% | viability [5] 97.8% | inhibition [6] 0.085% | RAM network inhibition [7] 1.71%

CCOC(=O)c1ccc(NC(=O)C(C)N2C(=O)c3ccccc3C2=O)cc1 (stereo not drawn)
inactive: growth inhibition [1] -13.1% | growth inhibition [2] -21.9% | viability increase [3] 0.15% | viability [4] 104% | viability [5] 100% | inhibition [6] 0.645% | RAM network inhibition [7] 4.7%

COC(=O)CCc1n[nH]c(=O)[nH]c1=O
inactive: growth inhibition [1] 3.66% | growth inhibition [2] 9.25% | viability increase [3] 0.89% | viability [4] 106% | viability [5] 102% | inhibition [6] 0.54% | RAM network inhibition [7] -0.87%

CCOC(=O)c1c(N=CN(C)C)c(C#N)n2c1CCC2
inactive: growth inhibition [1] -15.1% | growth inhibition [2] -6.7% | viability increase [3] -1.41% | viability [4] 101% | viability [5] 93.2% | inhibition [6] 1.11% | RAM network inhibition [7] 5.49%

Cc1c(NC(=O)c2ccc(F)cc2)c(=O)n(-c2ccccc2)n1C
inactive: growth inhibition [1] -15.9% | growth inhibition [2] -7.79% | viability increase [3] -2.08% | viability [4] 106% | viability [5] 96.6% | inhibition [6] 1.34% | RAM network inhibition [7] 1.21%

Cn1nc(-c2ccc(Cl)cc2)c2cc(C(=O)N3CCN(c4ccccc4)CC3)sc21
inactive: growth inhibition [1] -0.325% | growth inhibition [2] -3.28% | viability increase [3] -5.26% | viability [4] 71.2% | viability [5] 72.2% | inhibition [6] 3.44% | RAM network inhibition [7] 5.19%

Cc1cc(C)cc(N(CC(=O)NC2CC3CCC2C3)S(C)(=O)=O)c1 (stereo not drawn)
inactive: growth inhibition [1] -11.4% | growth inhibition [2] -10.6% | viability increase [3] -0.31% | viability [4] 90.4% | viability [5] 88% | inhibition [6] -0.04% | RAM network inhibition [7] 2.79%

CCNS(=O)(=O)c1ccc(NC(=O)c2cccnc2)cc1
inactive: growth inhibition [1] 1.24% | growth inhibition [2] 8.7% | viability increase [3] 0.48% | viability [4] 95% | viability [5] 99.6% | inhibition [6] 1.61% | RAM network inhibition [7] 6.74%

CCOC(=O)CSc1nnc(CSc2nc3sc4c(c3c(=O)[nH]2)CCC4)n1C
inactive: growth inhibition [1] -5.48% | growth inhibition [2] 4.33% | viability increase [3] -2% | viability [4] 98.4% | viability [5] 107% | inhibition [6] 0.35% | RAM network inhibition [7] 6.56%

CC(=O)NCC(=O)OCC(=O)c1ccc(C)cc1
inactive: growth inhibition [1] 1.93% | growth inhibition [2] -5.04% | viability increase [3] -0.54% | viability [4] 97.6% | viability [5] 94.9% | inhibition [6] 1.21% | RAM network inhibition [7] -0.06%

N#CC1=C(c2ccccc2)N=P(N2CCOCC2)(N2CCOCC2)N=C1N1CCOCC1
inactive: growth inhibition [1] -6.26% | growth inhibition [2] -16.2% | viability increase [3] 0.57% | viability [4] 103% | viability [5] 107% | inhibition [6] 1.39% | RAM network inhibition [7] 0.33%

CCOC(=O)c1ccc(NC(=O)c2nn(C)cc2Br)cc1
inactive: growth inhibition [1] -7.53% | growth inhibition [2] -10.1% | viability increase [3] -1.34% | viability [4] 101% | viability [5] 105% | inhibition [6] 0.925% | RAM network inhibition [7] 6.88%

Cc1cccc(OCC(=O)Nc2ccc3c(c2)OCO3)c1C
inactive: growth inhibition [1] -5.98% | growth inhibition [2] -2.99% | viability increase [3] -0.26% | viability [4] 103% | viability [5] 103% | inhibition [6] 1.77% | RAM network inhibition [7] 7.79%

CCOC(=O)c1c(C)nc(-c2ccccc2)nc1NC(C)=O
inactive: growth inhibition [1] -15.7% | growth inhibition [2] -5.61% | viability increase [3] -0.84% | viability [4] 92% | viability [5] 89.5% | inhibition [6] 1.92% | RAM network inhibition [7] 7.29%

OCCNCCCCCOc1ccc(F)cc1
inactive: growth inhibition [1] -1.2% | growth inhibition [2] -16.2% | viability increase [3] -1.34% | viability [4] 96.2% | viability [5] 94.5% | inhibition [6] 2.19% | RAM network inhibition [7] 0.69%

O=C(CC1c2ccccc2Oc2ccccc21)N1CCN(c2ccccn2)CC1
inactive: growth inhibition [1] -16.3% | growth inhibition [2] -10.3% | viability increase [3] -3.24% | viability [4] 71.6% | viability [5] 70.5% | inhibition [6] 1.08% | RAM network inhibition [7] 4.78%

COC(=O)c1ccccc1NC(=O)CS(=O)(=O)Cc1nc(-c2ccc(C)cc2)oc1C
inactive: growth inhibition [1] -9.1% | growth inhibition [2] -21.8% | viability increase [3] -2.52% | viability [4] 93.5% | viability [5] 87.8% | inhibition [6] 4.7% | RAM network inhibition [7] 4.03%

COc1ccc2c(C)cc(=O)oc2c1C
inactive: growth inhibition [1] 2.89% | growth inhibition [2] -2.73% | viability increase [3] -2.26% | viability [4] 102% | viability [5] 94.7% | inhibition [6] 1.96% | RAM network inhibition [7] 5.35%

Cc1occc1-c1nnc2sc(-c3ccc(-c4ccc(Cl)cc4)o3)nn12
inactive: growth inhibition [1] 7.94% | growth inhibition [2] 21.2% | viability increase [3] 2.86% | viability [4] 106% | viability [5] 95.8% | inhibition [6] 3.19% | RAM network inhibition [7] 5.57%

COCCNc1cc(C)nc2c(-c3ccccc3OC)c(C)nn12
inactive: growth inhibition [1] -1.17% | growth inhibition [2] 4.02% | viability increase [3] -2.38% | viability [4] 97.2% | viability [5] 94.2% | inhibition [6] 1.74% | RAM network inhibition [7] 0.56%

Cc1ccc(C2c3c(oc4ccc(C)cc4c3=O)C(=O)N2CCCN2CCOCC2)cc1 (stereo not drawn)
inactive: growth inhibition [1] -8.48% | growth inhibition [2] -3.63% | viability increase [3] -5.72% | viability [4] 77.3% | viability [5] 84.1% | inhibition [6] 0.99% | RAM network inhibition [7] -1.21%

Cc1ccc2oc3c(c(=O)c2c1)C(c1ccc(F)cc1)N(CCCN1CCOCC1)C3=O (stereo not drawn)
inactive: growth inhibition [1] -3.52% | growth inhibition [2] -0.585% | viability increase [3] -4.72% | viability [4] 91% | viability [5] 89.6% | inhibition [6] 0.595% | RAM network inhibition [7] 0.29%

CCC(Oc1ccccc1)C(=O)Nc1cc(C)on1 (stereo not drawn)
inactive: growth inhibition [1] -8.55% | growth inhibition [2] -7.2% | viability increase [3] -0.57% | viability [4] 108% | viability [5] 90.2% | inhibition [6] 0.86% | RAM network inhibition [7] 0.2%

COC(=O)c1cc(=O)nc2scc(C)n12
inactive: growth inhibition [1] -13% | growth inhibition [2] -18.9% | viability increase [3] -0.3% | viability [4] 103% | viability [5] 99.5% | inhibition [6] 0.885% | RAM network inhibition [7] 4.74%
